From the M2OR odorant receptor database

Tests used:
Conditions in all cases: stereoisomer not certain
OR10S1 (Homo sapiens) = biological target: T1, OR10S1 (Homo sapiens) (UniProt Q8NGN2)
T1 sequence (whole entry): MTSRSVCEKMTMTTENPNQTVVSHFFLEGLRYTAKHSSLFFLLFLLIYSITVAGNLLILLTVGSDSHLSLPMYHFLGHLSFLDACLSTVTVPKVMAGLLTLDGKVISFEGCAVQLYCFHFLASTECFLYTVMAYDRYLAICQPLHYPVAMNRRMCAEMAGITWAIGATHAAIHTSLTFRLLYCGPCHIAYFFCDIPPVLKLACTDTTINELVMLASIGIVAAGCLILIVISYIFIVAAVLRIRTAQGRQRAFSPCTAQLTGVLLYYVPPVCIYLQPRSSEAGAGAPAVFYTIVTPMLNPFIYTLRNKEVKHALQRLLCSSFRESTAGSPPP
In short: (§1)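 Values were gathered from published papers (main text and supplementary material), with extra details requested from the original authors when needed, and checked for typos and inconsistencies. Each receptor–molecule pair is called responsive (active) if the original authors judged the measured signal statistically different from baseline, and non-responsive (inactive) otherwise. Assay methods varied by source, often transient mammalian cell-line luciferase assays. Recorded details include cell line, G-protein, co-transfected protein and tags.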

OR10Q1 (Homo sapiens) = OR10Q1 (Homo sapiens) (UniProt Q8NGQ4)
OR10Q1 (Homo sapiens), sequence (Q8NGQ4 whole entry): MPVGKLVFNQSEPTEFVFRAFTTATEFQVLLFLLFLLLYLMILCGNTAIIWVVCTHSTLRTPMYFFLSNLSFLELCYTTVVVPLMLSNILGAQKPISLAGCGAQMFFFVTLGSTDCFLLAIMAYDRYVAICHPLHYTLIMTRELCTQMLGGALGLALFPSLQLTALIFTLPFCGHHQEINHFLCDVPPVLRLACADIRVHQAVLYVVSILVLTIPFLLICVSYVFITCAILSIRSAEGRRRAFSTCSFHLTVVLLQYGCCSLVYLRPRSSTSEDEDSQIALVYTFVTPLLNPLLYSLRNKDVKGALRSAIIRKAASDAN
In short: as §1

OR10R2 (Homo sapiens) = OR10R2 (Homo sapiens) (UniProt Q8NGX6)
OR10R2 (Homo sapiens), sequence (Q8NGX6 whole entry): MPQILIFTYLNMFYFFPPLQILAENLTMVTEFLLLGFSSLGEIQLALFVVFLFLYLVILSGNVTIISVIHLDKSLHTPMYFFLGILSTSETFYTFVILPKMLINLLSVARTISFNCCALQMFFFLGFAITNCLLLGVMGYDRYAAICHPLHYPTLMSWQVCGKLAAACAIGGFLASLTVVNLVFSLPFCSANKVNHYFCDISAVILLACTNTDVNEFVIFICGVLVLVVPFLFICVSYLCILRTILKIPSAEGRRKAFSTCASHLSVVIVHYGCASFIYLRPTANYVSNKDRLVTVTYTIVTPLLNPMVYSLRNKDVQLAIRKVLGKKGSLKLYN
In short: as §1

OR10T2 (Homo sapiens) = OR10T2 (Homo sapiens) (UniProt Q8NGX3)
OR10T2 (Homo sapiens), sequence (Q8NGX3 whole entry): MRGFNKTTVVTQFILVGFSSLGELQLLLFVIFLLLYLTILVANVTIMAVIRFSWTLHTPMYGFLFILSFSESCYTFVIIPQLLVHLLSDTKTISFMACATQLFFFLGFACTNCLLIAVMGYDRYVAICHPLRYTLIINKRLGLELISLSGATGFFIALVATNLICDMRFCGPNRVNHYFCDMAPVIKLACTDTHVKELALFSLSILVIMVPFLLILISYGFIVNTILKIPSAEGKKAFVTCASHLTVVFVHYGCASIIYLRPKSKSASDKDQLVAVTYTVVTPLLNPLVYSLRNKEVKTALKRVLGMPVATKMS
In short: as §1

OR10V1 (Homo sapiens) = OR10V1 (Homo sapiens) (UniProt Q8NGI7)
OR10V1 (Homo sapiens), sequence (Q8NGI7 whole entry): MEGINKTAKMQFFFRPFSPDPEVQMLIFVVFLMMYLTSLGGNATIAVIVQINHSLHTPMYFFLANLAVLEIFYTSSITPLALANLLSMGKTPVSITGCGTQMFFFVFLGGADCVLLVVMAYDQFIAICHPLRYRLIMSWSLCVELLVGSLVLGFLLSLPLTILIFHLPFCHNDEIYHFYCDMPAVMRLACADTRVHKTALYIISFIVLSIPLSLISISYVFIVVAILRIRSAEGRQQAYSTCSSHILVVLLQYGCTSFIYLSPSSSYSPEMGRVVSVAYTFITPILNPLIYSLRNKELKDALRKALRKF
In short: as §1

OR10W1 (Homo sapiens) = OR10W1 (Homo sapiens) (UniProt Q8NGF6)
OR10W1 (Homo sapiens), sequence (Q8NGF6 whole entry): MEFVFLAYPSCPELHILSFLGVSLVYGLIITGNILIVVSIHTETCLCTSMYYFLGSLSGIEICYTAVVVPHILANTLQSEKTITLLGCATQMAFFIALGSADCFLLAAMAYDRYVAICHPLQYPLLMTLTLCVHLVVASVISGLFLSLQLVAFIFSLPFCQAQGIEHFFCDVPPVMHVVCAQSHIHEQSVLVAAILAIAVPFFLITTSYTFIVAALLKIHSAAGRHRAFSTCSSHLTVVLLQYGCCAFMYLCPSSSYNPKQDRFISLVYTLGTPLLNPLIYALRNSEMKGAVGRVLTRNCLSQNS
In short: as §1

OR10X1 (Homo sapiens) = OR10X1 (Homo sapiens) (UniProt Q8NGY0)
OR10X1 (Homo sapiens), sequence (Q8NGY0 whole entry): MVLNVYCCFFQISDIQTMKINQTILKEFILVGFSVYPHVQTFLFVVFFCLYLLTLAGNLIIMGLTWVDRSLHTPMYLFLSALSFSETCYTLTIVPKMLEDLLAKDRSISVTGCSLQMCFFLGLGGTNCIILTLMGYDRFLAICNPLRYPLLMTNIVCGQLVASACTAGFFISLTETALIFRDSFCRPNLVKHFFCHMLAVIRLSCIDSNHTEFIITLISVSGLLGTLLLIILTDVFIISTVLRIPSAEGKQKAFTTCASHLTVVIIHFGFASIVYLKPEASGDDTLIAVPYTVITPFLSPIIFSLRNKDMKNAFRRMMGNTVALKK
In short: as §1

OR10Z1 (Homo sapiens) = OR10Z1 (Homo sapiens) (UniProt Q8NGY1)
OR10Z1 (Homo sapiens), sequence (Q8NGY1 whole entry): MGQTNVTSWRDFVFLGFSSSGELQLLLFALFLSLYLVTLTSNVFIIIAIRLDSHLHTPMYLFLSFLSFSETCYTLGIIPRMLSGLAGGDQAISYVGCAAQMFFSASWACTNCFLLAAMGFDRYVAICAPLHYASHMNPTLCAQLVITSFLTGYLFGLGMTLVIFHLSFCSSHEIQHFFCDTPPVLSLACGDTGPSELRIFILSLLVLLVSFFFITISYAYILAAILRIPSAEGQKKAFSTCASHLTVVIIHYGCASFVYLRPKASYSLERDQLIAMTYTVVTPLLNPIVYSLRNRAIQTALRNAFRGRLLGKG
In short: as §1

OR11A1 (Homo sapiens) = OR11A1 (Homo sapiens) (UniProt Q9GZK7)
OR11A1 (Homo sapiens), sequence (Q9GZK7 whole entry): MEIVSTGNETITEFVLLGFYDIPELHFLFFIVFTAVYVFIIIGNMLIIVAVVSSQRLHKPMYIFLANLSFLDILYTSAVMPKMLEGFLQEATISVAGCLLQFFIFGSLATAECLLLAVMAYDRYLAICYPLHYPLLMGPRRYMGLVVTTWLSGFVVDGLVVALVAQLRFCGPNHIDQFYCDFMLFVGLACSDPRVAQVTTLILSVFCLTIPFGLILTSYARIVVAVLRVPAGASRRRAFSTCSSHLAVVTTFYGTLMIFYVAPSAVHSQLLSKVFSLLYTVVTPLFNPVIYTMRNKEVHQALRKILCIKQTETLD
In short: as §1

OR11G2 (Homo sapiens) = OR11G2 (Homo sapiens) (UniProt Q8NGC1)
OR11G2 (Homo sapiens), sequence (Q8NGC1 whole entry): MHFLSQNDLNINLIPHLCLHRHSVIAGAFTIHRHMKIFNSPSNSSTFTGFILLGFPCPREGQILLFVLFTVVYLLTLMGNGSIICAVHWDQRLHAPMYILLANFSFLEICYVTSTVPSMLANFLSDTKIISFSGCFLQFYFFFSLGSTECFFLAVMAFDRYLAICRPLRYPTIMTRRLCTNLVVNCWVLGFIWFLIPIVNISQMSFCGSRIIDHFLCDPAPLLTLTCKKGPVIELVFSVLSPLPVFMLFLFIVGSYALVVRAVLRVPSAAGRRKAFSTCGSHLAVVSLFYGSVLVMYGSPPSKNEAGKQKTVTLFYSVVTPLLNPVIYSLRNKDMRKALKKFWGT
In short: as §1

Measured: odorant receptor agonist call

COc1ccc(C=O)cc1
inactive: OR10S1 (Homo sapiens)

Cc1c([N+](=O)[O-])c(C)c([N+](=O)[O-])c(C(C)(C)C)c1[N+](=O)[O-]
inactive: all assays above

C=CCOC(=O)Cc1ccccc1
inactive: all assays above

Cc1cccc(C)c1
inactive: OR10S1 (Homo sapiens)
